Test results published in paper PMC3058505 (Hepatology (Baltimore, Md.), 2010).
Where a name gives a salt, the structure may show the parent alone.

Experiments:
[1] = system: HCV NS5A and core protein in NS or FL replicons; assay: Western blot of HCV proteins in NS and FL replicons; format: cell-based, hepatitis C virus; conditions: biliverdin 20 µM, BR 200 µM or FeCl2 100 µM for 24 h; both replicon lines
How it was run: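 Log-phase NS (Huh5-15) or FL (Huh7.5 Con1) replicon cells were treated for 24 h. BV and BR were dissolved in 0.2 N NaOH, with vehicle controls. Cells were then lysed and analysed by Western blot with enhanced chemiluminescence detection. Band intensities were quantified by densitometry.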

[2] = system: replicon cells; assay: Proliferation and cytotoxicity assays; format: cell-based, human; conditions: medium containing 5 or 10% FBS
[3] = target: HCV NS3/4A protease (recombinant) (Hepatitis C virus genotype 1b, UniProt O92972); assay: SensoLyte 620 HCV Protease Assay with recombinant NS3/4A protease; format: biochemical
HCV NS3/4A protease (recombinant), sequence (O92972 1013-1207, looked up, natural form): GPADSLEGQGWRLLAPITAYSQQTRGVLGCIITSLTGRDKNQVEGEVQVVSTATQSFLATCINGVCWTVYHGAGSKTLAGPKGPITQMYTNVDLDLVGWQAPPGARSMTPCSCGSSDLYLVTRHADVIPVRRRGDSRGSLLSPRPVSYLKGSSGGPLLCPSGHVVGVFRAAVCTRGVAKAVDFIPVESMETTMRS

[4] = system: J6/JFH infectious HCV in Huh7.5 cells; assay: J6/JFH HCV infection of Huh7.5 cells; format: cell-based, hepatitis C virus; conditions: BV 20–200 µM, 72 h; HCV polyvalent sera immunoreactivity and HCV RNA
How it was run: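 Huh7.5 cells were inoculated with infectious J6/JFH HCV and passed. They were then treated with BV at 0, 20 or 200 µM for 72 h. Cells were fixed in absolute methanol, washed in PBS and stained with genotype 2A polyvalent human serum. Detection used an anti-human alkaline phosphatase conjugate and photomicroscopy. HCV RNA was measured by ΔCT real-time RT-PCR, 3–5 determinations per group, mean ± SEM.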

[5] = system: HCV replication in FL or NS replicons; format: cell-based, hepatitis C virus; conditions: 50 or 100 µM BV overnight with α-interferon
How it was run: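 Cell lines were Huh7.5 cells with full-length Con1 replicons (FL) and Huh5-15 cells with subgenomic replicons (NS). They received α-interferon alone or with BV. BV was dissolved in 0.2 N NaOH, and controls got the same NaOH volume. HCV RNA was measured by real-time RT-PCR using the comparative cycle threshold (ΔCT) method. Values are mean ± SEM of 3 determinations per point.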

[6] = target: endogenous NS3/4A protease from replicon microsomes (Hepatitis C virus genotype 1b, UniProt Q9WMX2); format: biochemical
endogenous NS3/4A protease from replicon microsomes, sequence (Q9WMX2 1027-1657): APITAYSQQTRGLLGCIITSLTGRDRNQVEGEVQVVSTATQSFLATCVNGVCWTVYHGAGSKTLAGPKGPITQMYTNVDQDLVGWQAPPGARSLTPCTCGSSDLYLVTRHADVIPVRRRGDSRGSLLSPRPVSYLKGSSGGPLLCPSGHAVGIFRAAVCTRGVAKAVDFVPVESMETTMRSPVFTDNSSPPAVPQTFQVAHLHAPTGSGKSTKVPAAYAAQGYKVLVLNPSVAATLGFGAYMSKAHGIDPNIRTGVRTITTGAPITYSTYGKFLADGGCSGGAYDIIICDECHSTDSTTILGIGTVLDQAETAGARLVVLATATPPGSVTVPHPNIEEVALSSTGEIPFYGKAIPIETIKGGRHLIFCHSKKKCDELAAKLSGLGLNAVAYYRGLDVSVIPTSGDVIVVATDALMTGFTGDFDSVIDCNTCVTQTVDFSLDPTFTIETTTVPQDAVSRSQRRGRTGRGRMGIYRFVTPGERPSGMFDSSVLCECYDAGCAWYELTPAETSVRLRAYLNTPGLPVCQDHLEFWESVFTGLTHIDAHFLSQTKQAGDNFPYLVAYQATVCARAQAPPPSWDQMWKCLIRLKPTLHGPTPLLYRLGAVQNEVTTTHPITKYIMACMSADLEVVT
endogenous NS3/4A protease from replicon microsomes, sequence (Q9WMX2 1658-1711): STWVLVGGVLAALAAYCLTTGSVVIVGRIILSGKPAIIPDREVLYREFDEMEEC

[7] = system: HCV replication in Huh5-15NS replicon; assay: HCV replication in non-structural; format: cell-based, hepatitis C virus; conditions: for Relative [HCV] [ΔCΤ]: Huh5-15NS, control = 1.0
How it was run: (§1)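 Log-phase replicon cells were incubated overnight with hemin (0, 5, 10 or 20 µM) or control vehicle. Cells were Huh7.5FL (full-length Con1) or Huh5-15NS (subgenomic). Relative HCV RNA was found by real-time RT-PCR with the comparative cycle threshold (ΔCT) method and normalised to vehicle control = 1.0. Each value is the mean of four determinations.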

[8] = system: HCV replication in Huh7.5FL Con1 replicon; assay: HCV replication in full-length; format: cell-based, hepatitis C virus; conditions: for Relative [HCV] [ΔCΤ]: Huh7.5FL, control = 1.0
How it was run: as §1

Compound: C=CC1=C(C)/C(=C/c2[nH]c(Cc3[nH]c(/C=C4\NC(=O)C(C)=C4C=C)c(C)c3CCC(=O)O)c(CCC(=O)O)c2C)NC1=O [BR, bilirubin]
- Effect on HCV protein expression by Western blot [1]: decreased NS5A
- Effect on cellular proliferation or toxicity [2]: no effect

Compound: C=CC1=C(C)/C(=C/C2=NC(=C\c3[nH]c(/C=C4\NC(=O)C(C)=C4C=C)c(C)c3CCC(=O)O)/C(CCC(=O)O)=C2C)NC1=O [Biliverdin, biliverdin-IX-α hydrochloride]
- Effect on HCV protein expression by Western blot [1]: decreased NS5A
- Ki [3]: 600 nM
- Mode of inhibition of NS3/4A protease ([3]; Lineweaver-Burk plots): mixed competitive and non-competitive inhibition
- Effect of BV combined with #25346 on protease activity ([3]; assays in the presence of both BV and #25346): additive effect
- Effect on Huh7.5 cell infection with J6/JFH [4]: markedly decreased
- Effect on α-interferon antiviral activity [5]: clear additive effect
- Inhibition of endogenous NS3/4A protease [6]: potently inhibited
- Effect on cellular proliferation or toxicity [2]: no effect

Compound: [Cl][Fe][Cl] [FeCl2]
- Effect on HCV protein expression by Western blot [1]: decreased NS5A and core protein

Compound: hemin [Heme]
- Relative [HCV] [ΔCΤ] ([7]; heme 5 uM overnight): 0.27
- Relative [HCV] [ΔCΤ] ([7]; heme 10 uM overnight): 0.09
- Relative [HCV] [ΔCΤ] ([7]; heme 20 uM overnight): 0.03
- Lowest level at which antiviral effect is apparent ([7]; NS replicon, overnight incubation with hemin): 5 µM
- Lowest level at which antiviral effect is apparent ([8]; FL replicon, overnight incubation with hemin): 5 µM
- Relative [HCV] [ΔCΤ] ([8]; heme 5 uM overnight): 0.22
- Relative [HCV] [ΔCΤ] ([8]; heme 10 uM overnight): 0.08
- Relative [HCV] [ΔCΤ] ([8]; heme 20 uM overnight): 0.04
